Assay results as given in article PMC4574835 (British Journal of Clinical Pharmacology, 2015).

Columns and labels:
[1] = test system: organic cation transporter, OCT2; details: cited from earlier work
Population PK model = assay type: in vivo, human
[2] = Exploratory PK-PD relationship, safety endpoints; assay type: in vivo, human; details: AUC(0-τ), Cmax and Cτ; except serum creatinine and CRCL
Method in brief: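 This was an exploratory graphical analysis in phase 2b/3 treatment-naive patients. Individual predicted steady-state Cτ, Cmax and AUC(0-τ) came from the final population model, using actual doses and assuming no inter-occasion variability. They were plotted against change from baseline in serum creatinine, creatinine clearance, urine albumin:creatinine ratio, ALT and total bilirubin, both as maximal change over 48 weeks and as change at week 48.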

[3] = Individual predicted steady-state PK parameters; assay type: in vivo, human; details: for Tmax / AUC / Cmax: human, plasma, oral; for AUC: AUC(0-τ); for AUC / Cmax / Cτ: steady state
Method in brief: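 Individual parameters were empirical Bayes estimates from the final population model, using each subject's actual dose after repeat dosing. AUC(0-τ) was Dose/([CL/F_i]/F). Cmax, tmax and Cτ came from simulated steady-state concentration–time profiles using individual parameters, assuming no inter-occasion variability and zero residual variability. Summary statistics were computed.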

[4] = test system: viral strains harboring major integrase resistance mutations selected for by raltegravir and elvitegravir; details: in vitro; mutations selected for by RAL and EVG; cited from earlier work
[5] = NONMEM point estimate, inter-individual variability
[6] = NONMEM point estimate, listed as DTG
[7] = 10 mg, ING111521, 10 mg once daily, geometric mean (95% CI)
[8] = 10 mg, SPRING-1, 10 mg once daily, geometric mean (95% CI)
[9] = 50 mg, ING111521, 50 mg once daily, geometric mean (95% CI)
[10] = 50 mg, SPRING-2, 50 mg once daily, geometric mean (95% CI)

C[C@@H]1CCO[C@H]2Cn3cc(C(=O)NCc4ccc(F)cc4F)c(=O)c(O)c3C(=O)N12 [dolutegravir, Dolutegravir]
Inhibition of OCT2 [1]: known to inhibit
ALAG (absorption lag-time) (Population PK model; NONMEM point estimate): 0.263 h
ka (absorption rate constant) (Population PK model; NONMEM point estimate): 2.24 h^–1
F ∼ 10 mg (Population PK model; NONMEM point estimate, factor on F for 10 mg dose): 1.24
F ∼ GENDER (Population PK model; NONMEM point estimate, factor on F for females): 1.21
ω^2V (variance of random effect of V/F) (Population PK model; [5]): 0.0188
ω^2ka (variance of random effect of ka) (Population PK model; [5]): 0.224
ALAG (absorption lag-time) (Population PK model; [6]): 0.263 (0.0942, 0.432) h
ka (absorption rate constant) (Population PK model; [6]): 2.24 (1.56, 2.92) h^–1
V/F ∼ WT (Population PK model; NONMEM point estimate, power coefficient (WT/70)): 0.768
σ^2prop (proportional residual error) (Population PK model; NONMEM point estimate, residual variability): 0.0704
CL/F range over age in analysis population (Population PK model; age 18–68 years): 0.772–0.998 l h^–1
ALAG (Population PK model; bootstrap median, 1000 runs): 0.262 h
CL/F (Population PK model; bootstrap median, 1000 runs): 0.901 l h^–1
F ∼ 10 mg (Population PK model; bootstrap median, 1000 runs): 1.24
F ∼ GENDER (Population PK model; bootstrap median, 1000 runs): 1.21
V/F (Population PK model; bootstrap median, 1000 runs): 17.4 L
V/F ∼ WT (Population PK model; bootstrap median, 1000 runs): 0.774
ka (Population PK model; bootstrap median, 1000 runs): 2.21 h^–1
σ^2prop (Population PK model; bootstrap median, 1000 runs): 0.0698
ω^2CL (Population PK model; bootstrap median, 1000 runs): 0.0539
ω^2V (Population PK model; bootstrap median, 1000 runs): 0.0182
ω^2ka (Population PK model; bootstrap median, 1000 runs): 0.217
Increase in CL/F for study ING111521 (Population PK model; compared with SPRING-1 and SPRING-2): 35%
Oral bioavailability (F) higher in female subjects (Population PK model; compared with males, mean): 21%
Vd/F (Population PK model; human, plasma, oral): 17.4 L
Apparent clearance higher in current smokers (Population PK model; vs non-current smokers, mean): 16%
CL/F range over weights in analysis population (Population PK model; weight 39–135 kg): 0.697–1.20 l h^–1
V/F range over weights in analysis population (Population PK model; weight 39–135 kg): 11.1 to 28.8 L
Relationship between DTG exposure and the safety endpoints [2]: No relationship
Tmax [3]: ~2 h
Tmax ([3]; 10 mg): 1.66 h
AUC [3, 7]: 9330 ng·h/mL
AUC [3, 8]: 14300 ng·h/mL
Cmax [3, 7]: 691 ng/mL
Cmax [3, 8]: 957 ng/mL
Tmax ([3]; 50 mg): 1.94 h
AUC [3, 9]: 41300 ng·h/mL
AUC ([3]; 50 mg, SPRING-1, 50 mg once daily, geometric mean (95% CI)): 53800 ng·h/mL
AUC [3, 10]: 53600 ng·h/mL
Cmax [3, 9]: 2940 ng/mL
Cmax [3, 10]: 3690 ng/mL
Cτ ([3]; 50 mg once daily, three studies pooled (n = 449), geometric mean): 1.11 µg ml^–1
Cτ ([3]; ING111521, 10 mg once daily, geometric mean (95% CI)): 0.168 (0.136, 0.208) µg ml^–1
Cτ ([3]; ING111521, 50 mg once daily, geometric mean (95% CI)): 0.785 (0.689, 0.895) µg ml^–1
Cτ ([3]; SPRING-1, 10 mg once daily, geometric mean (95% CI)): 0.311 (0.281, 0.345) µg ml^–1
Cτ ([3]; SPRING-1, 25 mg once daily, geometric mean (95% CI)): 0.530 (0.462, 0.609) µg ml^–1
Cτ ([3]; SPRING-1, 50 mg once daily, geometric mean (95% CI)): 1.17 (1.04, 1.33) µg ml^–1
Cτ ([3]; SPRING-2, 50 mg once daily, geometric mean (95% CI)): 1.10 (1.05, 1.15) µg ml^–1
Activity against viral strains harboring major integrase resistance mutations [4]: retains activity
